Data as given in ChEMBL document CHEMBL3632461 (J Med Chem, 2015).
Blank lines part the entries; values can stand above or below the compound they belong to. The source made the active and inactive calls. No cut-off for these calls is given here.

Assays:
[1] = Retention time of the compound in sodium phosphate buffer at 10 uM after 60 mins by LC-MS/MS analysis in presence of H2O2; type: physicochemical; details: 1 h
[2] = target: T1, Myeloperoxidase (Homo sapiens) (UniProt P05164); experiment: (§1) Inhibition of peroxidase activity of MPO isolated from human polynuclear leukocytes using Amplex Red as substrate assessed as formation of resorufin measured every 20 secs by spectrophotometric analysis
T1 sequence (whole entry): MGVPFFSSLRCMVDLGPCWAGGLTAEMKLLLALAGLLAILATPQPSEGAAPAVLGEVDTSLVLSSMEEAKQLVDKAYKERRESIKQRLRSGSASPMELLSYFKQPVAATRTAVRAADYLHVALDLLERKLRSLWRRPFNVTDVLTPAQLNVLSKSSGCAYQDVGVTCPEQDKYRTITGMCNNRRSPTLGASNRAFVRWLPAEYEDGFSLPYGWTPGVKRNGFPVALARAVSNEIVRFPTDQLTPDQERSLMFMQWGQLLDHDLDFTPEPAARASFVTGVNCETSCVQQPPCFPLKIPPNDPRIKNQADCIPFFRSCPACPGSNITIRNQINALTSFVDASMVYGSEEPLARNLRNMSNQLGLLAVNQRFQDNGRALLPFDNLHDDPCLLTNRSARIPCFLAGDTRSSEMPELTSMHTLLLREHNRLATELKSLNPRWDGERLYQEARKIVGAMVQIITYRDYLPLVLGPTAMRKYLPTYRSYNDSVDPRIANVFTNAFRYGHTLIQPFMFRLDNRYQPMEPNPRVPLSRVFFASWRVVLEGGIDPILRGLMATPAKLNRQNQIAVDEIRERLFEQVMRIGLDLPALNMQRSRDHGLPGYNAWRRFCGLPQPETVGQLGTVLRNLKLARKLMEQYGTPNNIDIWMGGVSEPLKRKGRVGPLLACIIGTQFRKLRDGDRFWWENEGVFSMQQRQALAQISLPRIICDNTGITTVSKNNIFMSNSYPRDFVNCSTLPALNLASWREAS

Myeloperoxidase [3] = target: T2, Myeloperoxidase (Homo sapiens, UniProt P05164); experiment: as §1
T2 sequence (P05164 whole entry): T1 sequence (whole entry)

Myeloperoxidase [4] = target: T2, Myeloperoxidase; experiment: Irreversible inhibition of MPO in LPS-stimulated human whole blood after 4 hrs by Amplex Red/H2O2-based fluorescence plate reader analysis
How it was run: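 Heparinized whole blood from healthy human volunteers, stimulated with bacterial LPS and incubated with compound for 4 h. MPO captured on anti-MPO antibody plates and washed; residual activity measured with Amplex Red and H₂O₂. IC₅₀ reported as geometric mean [90% CI].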

[5] = target: T1, Myeloperoxidase (Homo sapiens); experiment: Inhibition of peroxidase activity of MPO isolated from human polynuclear leukocytes using Amplex Red as substrate assessed as formation of resorufin by measuring ratio of Kinact to Ki measured every 20 secs by spectrophotometric analysis
How it was run: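 Enzyme purified from human polynuclear leukocytes. Buffer: 50 mM sodium phosphate pH 7.4, 150 mM NaCl, 1 mM DTPA, 2 μM H2O2, 30 μM Amplex Red, inhibitor or DMSO. Resorufin fluorescence (ex 530/em 580) read every 20 s at room temperature. Progress curves fitted for kobs at each concentration. kinact/KI derived from the kobs versus [I] fit or slope. Geometric mean of at least two experiments.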

[6] = Lipophilicity, log D of the compound at pH 7.4 by shake-flask method; type: physicochemical; details: buffer
[7] = Apparent permeability across RRCK cells; type: ADME, cell-based, Canis lupus familiaris, MDCKII-LE; details: dog, MDCK
How it was run: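 Passive permeability measured in Ralph−Russ canine kidney (RRCK) cells, a low-transporter line isolated from Madin−Darby canine kidney cells; reported as P_app (10⁻⁶ cm/s).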

[8] = Retention time of the compound by LC-MS/MS analysis in presence of human MPO/H2O2/Cl-/excess GSH; type: physicochemical
[9] = target: T3, Thyroid peroxidase (Homo sapiens) (UniProt P07202); experiment: Inhibition of TPO (unknown origin) using Amplex Red as substrate assessed as formation of resorufin by measuring ratio of Kinact to Ki measured every 20 secs by spectrophotometric analysis
T3 sequence (whole entry): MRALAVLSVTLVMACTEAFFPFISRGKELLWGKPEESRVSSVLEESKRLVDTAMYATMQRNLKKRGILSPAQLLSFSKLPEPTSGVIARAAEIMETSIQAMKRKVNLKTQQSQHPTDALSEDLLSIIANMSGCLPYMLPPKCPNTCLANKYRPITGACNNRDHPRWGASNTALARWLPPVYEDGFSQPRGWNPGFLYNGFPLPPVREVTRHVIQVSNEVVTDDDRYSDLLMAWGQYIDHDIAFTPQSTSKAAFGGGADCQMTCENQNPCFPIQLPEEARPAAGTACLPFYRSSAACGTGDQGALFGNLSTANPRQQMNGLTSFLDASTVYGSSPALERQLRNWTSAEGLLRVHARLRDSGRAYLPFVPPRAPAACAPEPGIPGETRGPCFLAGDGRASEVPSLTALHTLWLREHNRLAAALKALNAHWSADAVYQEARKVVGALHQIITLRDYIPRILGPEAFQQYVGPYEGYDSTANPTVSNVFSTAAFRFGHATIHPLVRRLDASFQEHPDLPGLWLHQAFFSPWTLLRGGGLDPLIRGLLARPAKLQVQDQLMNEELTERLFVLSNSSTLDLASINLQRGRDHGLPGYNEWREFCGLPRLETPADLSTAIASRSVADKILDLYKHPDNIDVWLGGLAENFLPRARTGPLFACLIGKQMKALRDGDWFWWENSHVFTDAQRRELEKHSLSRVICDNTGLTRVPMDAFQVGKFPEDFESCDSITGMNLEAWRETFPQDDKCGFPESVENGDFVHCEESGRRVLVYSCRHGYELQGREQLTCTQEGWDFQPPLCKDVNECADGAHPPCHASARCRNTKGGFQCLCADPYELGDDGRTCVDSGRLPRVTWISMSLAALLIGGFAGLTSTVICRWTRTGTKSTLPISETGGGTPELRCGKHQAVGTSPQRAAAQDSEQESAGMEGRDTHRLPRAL
How it was run: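 Amplex Red oxidation to resorufin in 50 mM sodium phosphate pH 7.4, 150 mM NaCl, 1 mM DTPA, 2 μM H2O2, 30 μM Amplex Red, 2% DMSO. Reaction started by adding TPO. Background rate measured with bovine catalase added and subtracted. Fluorescence (ex 530/em 580) read every 20 s at room temperature. kinact/KI taken from initial rates over the first 300 s. Geometric mean of at least two experiments.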

Liver microsome = experiment: Intrinsic apparent clearance in human liver microsomes; type: ADME
How it was run: (§2)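 Stability incubations in NADPH-supplemented human liver microsomes or cryopreserved human hepatocytes. Total apparent intrinsic clearance scaled from the in vitro half-life; microsomes reported per mg protein, hepatocytes per 10⁶ cells.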

[10] = Elimination half life in Beagle dog at 1 mg/kg, iv and 3 or 5 mg/kg, po; type: ADME, organism-based, Canis lupus familiaris; details: in vivo, read-out: beta t1/2 (converted)
How it was run: (§3)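 Male CD-1 mice (25−35 g), cannulated Wistar-Han rats (250 g), beagle dogs (12 kg) and cynomolgus monkeys (7 kg), fasted overnight and fed 1.0 or 2.0 h after dosing. iv 1 mg/kg in saline or 12% sulfobutyl ether β-cyclodextrin; po 3 or 5 mg/kg in 0.5% methylcellulose. Parameters calculated from plasma concentration−time data; mean ± SD for n = 3, individual values for n = 2.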

[11] = Oral bioavailability in Beagle dog at 3 or 5 mg/kg; type: ADME, organism-based, Canis lupus familiaris; details: in vivo
How it was run: (§4)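 Male CD-1 mice, Wistar-Han rats, beagle dogs and cynomolgus monkeys, fasted overnight and fed after dosing. Given po at 3 or 5 mg/kg in 0.5% methylcellulose, with an iv reference dose of 1 mg/kg. Bioavailability derived from plasma concentration−time data; mean ± SD (n = 3) or individual values (n = 2).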

[12] = Elimination half life in Wistar rat at 1 mg/kg, iv and 3 or 5 mg/kg, po; type: ADME, organism-based; details: in vivo, read-out: beta t1/2 (converted); how it was run: as §3
[13] = Volume of distribution at steady state in Wistar rat at 1 mg/kg, iv and 3 or 5 mg/kg, po; type: ADME, organism-based; details: in vivo, read-out: Vdss
How it was run: (§5)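 Male mice, rats, dogs and cynomolgus monkeys, fasted overnight, fed after dosing. Intravenous dose 1 mg/kg in saline or 12% sulfobutyl ether β-cyclodextrin; oral arm 3 or 5 mg/kg in 0.5% methylcellulose. Steady-state volume derived from plasma concentration−time data; mean ± SD for n = 3, individual values for n = 2.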

[14] = Plasma clearance in Wistar rat at 1 mg/kg, iv and 3 or 5 mg/kg, po; type: ADME, organism-based; how it was run: as §3
[15] = Volume of distribution at steady state in Beagle dog at 1 mg/kg, iv and 3 or 5 mg/kg, po; type: ADME, organism-based, Canis lupus familiaris; details: in vivo, read-out: Vdss; how it was run: as §5
[16] = Tmax in Beagle dog at 3 or 5 mg/kg, po; type: ADME, organism-based, Canis lupus familiaris; details: in vivo
How it was run: (§6)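 Male animals (CD-1 mice 25−35 g, cannulated Wistar-Han rats 250 g, beagle dogs 12 kg, cynomolgus monkeys 7 kg), fasted overnight and fed 1.0 or 2.0 h after dosing, water ad libitum. Oral dose 3 or 5 mg/kg in 0.5% methylcellulose. Parameters calculated from plasma concentration−time data; mean ± SD for n = 3, individual values for n = 2.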

[17] = Oral bioavailability in Wistar rat at 3 or 5 mg/kg; type: ADME, organism-based; details: in vivo; how it was run: as §4
Hepatocyte = experiment: Intrinsic apparent clearance in human hepatocytes assessed per 10^6 cells; type: ADME, cell-based; how it was run: as §2
[18] = Tmax in Wistar rat at 3 or 5 mg/kg, po; type: ADME, organism-based; details: in vivo; how it was run: as §6
[19] = Plasma clearance in Beagle dog at 1 mg/kg, iv and 3 or 5 mg/kg, po; type: ADME, organism-based, Canis lupus familiaris; how it was run: as §3
[20] = Fraction unbound in human plasma by equilibrium dialysis method; type: ADME, cell-free
How it was run: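 Fraction unbound in human plasma measured by equilibrium dialysis; mean of three individual determinations.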

[21] = Drug level in sodium phosphate buffer treated with 10 uM PTU after 60 mins by LC-MS/MS analysis in presence of human MPO/H2O2/Cl-; type: physicochemical; details: 1 h
[22] = target: T1, Myeloperoxidase (Homo sapiens); details: 0.47 to 30 uM
Myeloperoxidase [23] = target: T2, Myeloperoxidase; experiment: Inhibition of peroxidase activity of MPO isolated from human polynuclear leukocytes using Amplex Red as substrate assessed as formation of resorufin after 300 secs by spectrophotometric analysis
[24] = target: T1, Myeloperoxidase (Homo sapiens); details: 24 uM
[25] = target: T1, Myeloperoxidase (Homo sapiens); details: 24 uM; remark: listed apart in the source

SMILES: COc1ccc(-c2cc(=O)nc3n2CCO3)c(OC)c1
Retention_time [1]: 14.99 min

SMILES: COc1ccc(-c2cc(=O)[nH]c(=S)n2CCOC(C)C)c(OC)c1
pKinact [2]: 2.43
Ki (Myeloperoxidase [3]): 0.501 µM
IC50 (Myeloperoxidase [4]): 11 µM
log(ratio) [5]: 3.87
logD [6]: 2.6
Papp [7]: 26 ×10⁻⁶ cm/s
Retention_time [8]: 25.4 min
log(ratio) [9]: < 0.5
CLH(app) (Liver microsome): 11 µL/min/mg

SMILES: COc1ccc(-c2cc(=O)nc(SC[C@H](NC(=O)CC[C@H](N)C(=O)O)C(=O)NCC(=O)O)n2CCOC(C)C)c(OC)c1
Retention_time [8]: 15.7 min

SMILES: COc1ccc(-c2cc(=O)[nH]c(=S)n2CC(=O)NCCN)c(OC)c1
half-life [10]: 155 min
bioavailability [11]: 8%
half-life [12]: 48.6 min
Vd [13]: 0.59 L/kg
log(ratio) [5]: 4.03
clearance [14]: 38.6 mL/min/kg
logD [6]: -1.4
Vd [15]: 0.86 L/kg
Tmax [16]: 60 min
bioavailability [17]: 3%
Papp [7]: 1.5 ×10⁻⁶ cm/s
CLH(app) (Hepatocyte): < 6 µL/min
Tmax [18]: 45 min
clearance [19]: 4.1 mL/min/kg
log(ratio) [9]: < 0.5
CLH(app) (Liver microsome): < 8 µL/min/mg
fraction unbound [20]: 0.9

SMILES: COc1ccccc1-c1cc(=O)[nH]c(=S)[nH]1
IC50 (Myeloperoxidase [4]): 6.2 µM
log(ratio) [5]: 3.36
logD [6]: 1.3
log(ratio) [9]: 2.86

Next, values leading:

Drug metabolism [21]: metabolite_detected
SMILES: CCCc1cc(=O)nc(S(=O)(=O)O)[nH]1

Drug metabolism [21]: metabolite_detected
SMILES: CCCc1cc(=O)nc(SSc2nc(=O)cc(CCC)[nH]2)[nH]1

Drug metabolism [21]: metabolite_detected
SMILES: CCCc1cc(=O)nc(S(=O)O)[nH]1

inhibition [22]: tde
IC50 (Myeloperoxidase [23]): 2.81 µM
IC50 (Myeloperoxidase [4]): 5.7 µM
inhibition [24]: inactive
inhibition [25]: Active
SMILES: CCCc1cc(=O)[nH]c(=S)[nH]1 [PROPYLTHIOURACIL]
